Consider 2 compounds from paper PMC10895701 (Nature structural & molecular biology, 2023).

The structures appear in SMILES notation.

Assay [1] deals with OCT1CS. Description: 3H-MPP+ uptake in X. laevis oocytes expressing OCT1CS. It counts as cell-based. The conditions noted are these: 30 min uptake. Summed up: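 Xenopus laevis oocytes injected with 30 ng cRNA, expressed 2–4 days at 17°C. Uptake of 3H-MPP+ (specific radioactivity 0.06 Ci/mmol) over a concentration series, 30 min uptake. Background corrected with water-injected oocytes; radioactivity counted. Kt fitted, reported ± s.e.m.; n=3 biologically independent replicates.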

Assay [2] has as its system OCT1CS. Description: 14C-metformin uptake in oocytes expressing OCT1CS. Type of assay: cell-based.
Assay [3] has as its system WT hOCT1. The conditions noted are these: cited from earlier work.

For the compound `C[n+]1ccc(-c2ccccc2)cc1` [MPP^+, 1-methyl-4-phenylpyridinium], in assay [1], the “Michaelis constant for transport (Kt) for MPP+ transport” value is given as ~ 50 μM. In the case of `CN(C)C(=N)N=C(N)N` [metformin], the Kt for metformin in assay [2] is recorded as ~ 3 mM. Also, the “Kt for metformin, previous reports” value in assay [3] was 1 to 5 mM.
